Series [1] in a line: Half life in human plasma at 37 degC by HPLC method. Type of series: ADME, cell-free. Summed up:
(§1)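 10 mM ACN stock diluted to 250 μM final in preheated 37 °C human serum (lyophilized, reconstituted in water). Incubation stopped at fixed times with ice-cold ACN; remaining parent measured by HPLC; first-order half-life derived.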

In series [2] the target is T1, Prothrombin (Bos taurus, UniProt P00735). Kind of series: Inhibition of bovine thrombin assessed as reduction in hydrolysis of chromogenic substrate S-2238 by Cheng-Prusoff equation analysis.
For series [3], the system named is Plasma. Nature of the series: Anticoagulant activity in recombinant tissue factor and procoagulant phospholipids-stimulated human citrated plasma assessed as inhibition of thrombin peak by fluorometry based calibrated automated thrombography. It counts as functional, cell-free. Summed up: (§2)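 Pooled citrated human plasma spiked with test compounds at 0.01−10 μM or vehicle; 80 μL plasma incubated 10 min at 37 °C; thrombin generation triggered by low tissue factor, phospholipids and calcium. Lag-time, thrombin peak and endogenous thrombin potential (area under curve) read by calibrated automated thrombography and expressed as percent of vehicle control.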

A short description of series [4]: Aqueous solubility in pH 7.4 0.05 M phosphate buffer by HPLC method. It counts as physicochemical. Summed up:
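Excess solid (4−10 mg) in 0.05 M phosphate buffer pH 7.4 with 0.15 M KCl, shaken 1 h at 25 °C, then 15 min unshaken. Supernatant filtered and quantified by C18 HPLC (MeOH/0.05 M phosphate pH 4.5, UV 288 nm) against calibration curves of peak area.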

Series [5] concerns Plasma. Nature of the series: Profibrinolytic activity in tissue factor-induced human plasma exposed to exogenous tissue plasminogen activator assessed as time needed to lyse 50% fibrin clot by turbidimetric assay. Type of series: functional, cell-free. Summed up:
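Turbidimetric clot lysis at 37 °C: citrated human plasma spiked with compound or vehicle, plus phospholipids, t-PA (40 ng/mL stock), Tris-NaCl pH 7.4 and TF; clotting started with CaCl2. A405 read each minute for 3 h; lysis time from clot formation to midpoint of turbid-to-clear transition, as percent of vehicle; three independent plasma samples.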

In series [6] the test system is Plasma. Nature of the series: Anticoagulant activity in recombinant tissue factor and procoagulant phospholipids-stimulated human citrated plasma assessed as reduction in endogenous thrombin potential by fluorometry based calibrated automated thrombography. Type of series: functional, cell-free. Summed up:
as §2

In series [7] the test system is Plasma. Nature of the series: Anticoagulant activity in recombinant tissue factor and procoagulant phospholipids-stimulated human citrated plasma assessed as increase in time required to generate first traces of thrombin at 10 uM by fluorometry based calibrated automated thrombography. It counts as functional, cell-free. In outline: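 Pooled citrated human plasma spiked with test compound or vehicle (0.01−10 μM); clotting triggered by low tissue factor, phospholipids and calcium; thrombin generation followed by calibrated automated thrombography, 80 μL plasma preincubated 10 min at 37 °C. Lag-time = time to first traces of thrombin, expressed as percent of vehicle control plasma.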

Series [8] concerns Plasma. Kind of series: Anticoagulant activity in recombinant tissue factor and procoagulant phospholipids-stimulated human citrated plasma assessed as increase in time required to generate first traces of thrombin at 2 to 10 uM by fluorometry based calibrated automated thrombography. Type of series: functional, cell-free. In outline:
as §2

In series [9] the target is T2, Coagulation factor X (Homo sapiens, UniProt P00742). Kind of series: Inhibition of human factor10a assessed as reduction in hydrolysis of chromogenic substrate S-2765 by Cheng-Prusoff equation analysis. In outline:
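Chromogenic assay at pH 8: 2 nM human fXa with 0.04 mM S-2765, or 0.41 U/mL bovine thrombin with 0.05 mM S-2238 (final). Enzyme preincubated with inhibitor (0.01−100 nM or 0.01−100 μM, ≤1% DMSO); substrate added, A405 followed 5 min.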

A short description of series [10]: Stability in 0.05 M pH 7.4 phosphate buffer containing 0.15 M KCl assessed as unhydrolyzed compound after 4 hrs at 37 degC. The settings on record: read-out: Stability. It counts as physicochemical. Summed up:
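10 mM acetonitrile stock diluted to 250 μM final in 0.05 M phosphate buffer pH 7.40 with 0.15 M KCl, 37 °C; samples withdrawn at t0 and fixed times, filtered and analysed by HPLC (UV 288 nm) for remaining unhydrolyzed compound.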

The nature of series [11]: Lipophilicity, logKw of the compound by RP-HPLC method. Type of series: physicochemical. In outline:
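RP-HPLC on C18 column at 25 °C, 1.0 mL/min, UV 288 nm; capacity factors k′ = (tR − t0)/t0 measured at MeOH volume fractions 0.8 to 0.4 in 0.05 steps; log k′w taken as the polycratic capacity factor.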

The target of a further series is Prothrombin (Bos taurus) (UniProt P00735). Nature of the series: Inhibition of bovine thrombin assessed as reduction in hydrolysis of chromogenic substrate S-2238 at 1 mM by Cheng-Prusoff equation analysis.
Series [12] concerns the target T2, Coagulation factor X. Nature of the series: Inhibition of human factor10a assessed as reduction in hydrolysis of chromogenic substrate S-2765 at 1 mM by Cheng-Prusoff equation analysis.
Series [13] is described as follows: Stability in human plasma assessed as unhydrolyzed compound after 4 hrs at 37 degC by HPLC method. Type of series: ADME, cell-free. To be noted: read-out: Stability. Summed up: as §1
The target of series [14] is T2, Coagulation factor X. Kind of series: Inhibition of human factor10a assessed as reduction in hydrolysis of chromogenic substrate S-2765 by Lineweaver-Burk analysis. In outline:
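Human fXa fixed at 2 nM, S-2765 varied 25−200 μM, without or with inhibitor at four concentrations, pH 8, A405 initial rates; Lineweaver−Burk (1/v vs 1/[S]) plots used to assign inhibition type.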

Series [15] concerns the target T1, Prothrombin. Kind of series: Inhibition of bovine thrombin assessed as reduction in hydrolysis of chromogenic substrate S-2238 by Lineweaver-Burk analysis.
Setting [16] is: Homo sapiens, Plasma, read-out: EC50.
The mark [17] stands for this setting: Homo sapiens, Plasma, read-out: IC50.

A word on the half-life: it is the time in which the quantity being followed falls by half. As usually defined, the Ki is the dissociation constant of the complex between target and ligand, obtained from inhibition or displacement. By IC50 is commonly meant the concentration needed to halve the response being measured. A word on the solubility: it is the concentration that dissolves in the medium under given conditions. Low readings indicate a poorly soluble substance, high ones a readily soluble substance. As a reminder, the EC50 is the concentration that produces a half-maximal response. In general, inhibition refers to the relative decrease from the control value, in per cent.

≈ marks a conversion by molar mass, not a printed value. Calls of active or inactive are those of the source. The rule behind the calls is not given here. Bounds are passed on as bounds.

T2 sequence (P00742 41-179 limits assumed): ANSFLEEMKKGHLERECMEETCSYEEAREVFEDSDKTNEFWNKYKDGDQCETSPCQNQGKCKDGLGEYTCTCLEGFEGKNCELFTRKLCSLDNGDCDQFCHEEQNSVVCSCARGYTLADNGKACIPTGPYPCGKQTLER
T2 sequence (P00742 235-488 limits assumed): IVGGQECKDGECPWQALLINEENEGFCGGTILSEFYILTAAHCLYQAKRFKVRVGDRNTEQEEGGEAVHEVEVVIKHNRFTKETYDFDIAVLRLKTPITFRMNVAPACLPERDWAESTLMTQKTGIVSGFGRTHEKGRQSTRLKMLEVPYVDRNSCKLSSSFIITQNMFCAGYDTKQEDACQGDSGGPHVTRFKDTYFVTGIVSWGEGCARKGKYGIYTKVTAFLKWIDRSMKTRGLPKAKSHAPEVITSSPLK

In turn, `CC(=O)OC[C@H]1O[C@@H](OCCCOc2cccc(OCc3cc(-c4ccc(Cl)s4)on3)c2NC(=O)C2CCN(C(C)C)CC2)[C@H](OC(C)=O)[C@@H](OC(C)=O)[C@@H]1OC(C)=O` gave a half-life in series [1] of 2.8 h. For the same molecule, the Ki at Prothrombin [2] came out at 160 nM; at Coagulation factor X [9] it was 0.25 nM. The IC50 in the series with Plasma [3] came out at 1200 nM; with Plasma [6] (setting [17]), 10000 nM. Besides, the solubility in [4] is below 1 µM. The EC50 in the series on Plasma [5] (setting [16]) was 1800 nM. Moreover, the fold change (FC) in the series with Plasma [7] came to 9. For the same molecule, in the series on Plasma [8], the outcome was Active. Also, the remaining at 4 h in [10] is above 90%. This molecule also displayed a logKw in [11] of 5.07.
Take `Nc1c(OCCCO[C@@H]2O[C@H](CO)[C@@H](O)[C@H](O)[C@H]2O)cccc1OCc1cc(-c2ccc(Cl)s2)on1`: the inhibition constant (Ki) at Prothrombin [2] came out at 133000 nM; at Coagulation factor X [9], 6900 nM.
For `Nc1ccccc1OCc1cc(-c2ccc(Cl)s2)on1` the same measures were 31000 nM and 11600 nM.
For `Nc1c(OCCCO)cccc1OCc1cc(-c2ccc(Cl)s2)on1` the same measures were 29800 nM and 18300 nM.
Take `CC(C)N1CCC(C(=O)Nc2ccccc2)CC1`: the inhibition was 16% at Prothrombin (Bos taurus) and 13% on Coagulation factor X [12].
`CC(C)N1CCC(C(=O)Nc2ccccc2OCc2cc(-c3ccc(Cl)s3)on2)CC1`: the remaining at 4 h in [13] and in series [10] was above 90% throughout. For the same molecule, the IC50 with Plasma [3] was 10000 nM; with Plasma [6] it was “Not Active”. Besides, the results for the Ki on Coagulation factor X [14] and on Coagulation factor X [9] were 0.11 nM and 0.6 nM, respectively. Moreover, the concentration in solution in series [4] (solubility) came to 530 µM (≈ 244 µg/mL). Besides, in the series with Plasma [5], the concentration for a half-maximal effect (EC50) result is “Not Active”. For the same molecule, in the series with Plasma [7], the fold change (FC) came to 3. In the series with Plasma [8], the outcome was Active. Also, the logKw in [11] came to 3.49.
Turning to `CC(C)N1CCC(C(=O)Nc2c(OCCCO[C@@H]3O[C@H](CO)[C@@H](O)[C@H](O)[C@H]3O)cccc2OCc2cc(-c3ccc(Cl)s3)on2)CC1`, the Ki was determined as 100 nM at Prothrombin [2], 96 nM at Prothrombin [15], 0.87 nM at Coagulation factor X [14] and 0.09 nM at Coagulation factor X [9]. For the same molecule, the remaining at 4 h in series [13] and in [10] was above 90% throughout. Further, the half-maximal inhibitory concentration (IC50) is 300 nM with Plasma [3] and 3400 nM with Plasma [6] (setting [17]). Further, in series [4], the solubility was determined as 7330 µM (≈ 5100 µg/mL). Also, the EC50 with Plasma [5] (setting [16]) was 300 nM. For the same molecule, the fold change (FC) in the series on Plasma [7] amounted to 15. Further, in the series on Plasma [8], the result was Active. In [11], this molecule came in with a logKw of 3.07.
Regarding `COc1ccccc1NC(=O)C1CCN(C(C)C)CC1`, the values for the inhibition on Prothrombin (Bos taurus) and on Coagulation factor X [12] were 0% and 16%, respectively.
In the case of `CC1CNc2c(cccc2S(=O)(=O)N[C@@H](CCCNC(=N)N)C(=O)N2CC[C@@H](C)C[C@@H]2C(=O)O)C1` (stereo not given in full) [ARGATROBAN], the IC50 with Plasma [3] turned out to be 1900 nM; in the series on Plasma [6] (setting [17]), 2400 nM. The EC50 in the series on Plasma [5] (setting [16]) was found to be 600 nM.
Turning to `CC(C)N1CCC(C(=O)Nc2ccccc2OCCCO[C@@H]2[C@@H](O)[C@H](O)[C@@H](CO)O[C@H]2O)CC1`, the inhibition on Prothrombin (Bos taurus) was found to be 28%; at Coagulation factor X [12] it was 14%.
